In ChEMBL document CHEMBL4602710 (ACS Med Chem Lett, 2020):
Converted amounts (≈) assume the structure as drawn. The source made the active and inactive calls. The rule behind the calls is not given here.

Assays:
[1] = Fraction unbound in monkey plasma; type: ADME, cell-free, Macaca mulatta; details: rhesus monkey
[2] = Half life at steady state in human at 2 to 50 mg administered once daily; type: ADME; details: in vivo, read-out: t1/2ss
[3] = Fraction unbound in human plasma; type: ADME, cell-free
[4] = Fraction unbound in rat plasma; type: ADME, cell-free
Mus musculus [5] = test: Protective activity in NZBWF1/J mouse SLE model assessed as reduction in proteinuria at 0.25%, po administered daily for 12 weeks measured weekly from week 28-40; type: functional, organism-based
Method in brief: (§1)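 Spontaneous lupus model in NZB/W F1 mice, treated for 12 weeks. Proteinuria score followed from weeks 28–40; survival assessed at week 40.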

[6] = Distribution coefficient, logD of compound; type: physicochemical; details: octanol/water
[7] = AUC in dog pretreated with famotidine; type: ADME, Canis lupus familiaris; details: in vivo
[8] = Half life in rat at 1 mg/kg, iv or 5 mg/kg, po; type: ADME, organism-based; details: in vivo
[9] = Clearance in monkey at 1 mg/kg, iv or 5 mg/kg, po; type: ADME, organism-based, Macaca mulatta; details: rhesus monkey, in vivo
[10] = Oral bioavailability in rat at 5 mg/kg; type: ADME, organism-based; details: in vivo
[11] = Toxicity in human assessed as clinical abnormalities at 2 to 50 mg administered as single dose; details: in vivo
Method in brief: (§2)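 Healthy human volunteers received single doses of 2–50 mg or multiple doses of 15–50 mg; adverse events and laboratory abnormalities recorded.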

[12] = Clearance in rat at 1 mg/kg, iv or 5 mg/kg, po; type: ADME, organism-based; details: in vivo
[13] = Apparent clearance in human hepatocytes; type: ADME, cell-based, Hepatocyte
Hepatocyte [14] = test: Apparent clearance in dog hepatocytes; type: ADME, cell-based, Canis lupus familiaris
[15] = Fraction unbound in dog plasma; type: ADME, cell-free, Canis lupus familiaris
[16] = Apparent clearance in rat hepatocytes; type: ADME, cell-based, Hepatocyte
Mus musculus [17] = test: Protective activity in NZBWF1/J mouse SLE model assessed as increase in animal survival rate at 0.25%, po administered daily for 12 weeks measured at week 40; type: functional, organism-based; method in brief: as §1
[18] = AUC in dog pretreated with pentagastrin; type: ADME, Canis lupus familiaris; details: in vivo
[19] = Toxicity in human assessed as adverse events at 15 to 50 mg administered as multiple doses; details: in vivo; method in brief: as §2
[20] = Half life in dog at 1 mg/kg, iv or 5 mg/kg, po; type: ADME, organism-based, Canis lupus familiaris; details: in vivo
[21] = Volume of distribution at steady state in rat at 1 mg/kg, iv or 5 mg/kg, po; type: ADME, organism-based; details: in vivo, read-out: Vdss
[22] = Solubility of compound at pH 2; type: physicochemical; details: buffer
[23] = Clearance in dog at 1 mg/kg, iv or 5 mg/kg, po; type: ADME, organism-based, Canis lupus familiaris; details: in vivo
[24] = Clearance in human liver microsomes; type: ADME, Microsome
[25] = Oral bioavailability in dog at 5 mg/kg; type: ADME, organism-based, Canis lupus familiaris; details: in vivo
[26] = Oral bioavailability in monkey at 5 mg/kg; type: ADME, organism-based, Macaca mulatta; details: rhesus monkey, in vivo
[27] = AUC in human at 45 mg, po administered as single dose pretreated with omeprazole; type: ADME, organism-based; details: in vivo
Method in brief: (§3)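 Healthy human volunteers given a single oral 45 mg dose, either without pretreatment or after pretreatment with 20 mg omeprazole; plasma AUC compared.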

[28] = target: Tyrosine-protein kinase JAK2 (Homo sapiens, UniProt O60674); test: Inhibition of wild-type human partial length JAK2 JH1 catalytic domain (A829 to G1132 residues) expressed in mammalian expression system by Kinomescan method
Sequence of Tyrosine-protein kinase JAK2 (O60674 whole entry, the tested form may be a part): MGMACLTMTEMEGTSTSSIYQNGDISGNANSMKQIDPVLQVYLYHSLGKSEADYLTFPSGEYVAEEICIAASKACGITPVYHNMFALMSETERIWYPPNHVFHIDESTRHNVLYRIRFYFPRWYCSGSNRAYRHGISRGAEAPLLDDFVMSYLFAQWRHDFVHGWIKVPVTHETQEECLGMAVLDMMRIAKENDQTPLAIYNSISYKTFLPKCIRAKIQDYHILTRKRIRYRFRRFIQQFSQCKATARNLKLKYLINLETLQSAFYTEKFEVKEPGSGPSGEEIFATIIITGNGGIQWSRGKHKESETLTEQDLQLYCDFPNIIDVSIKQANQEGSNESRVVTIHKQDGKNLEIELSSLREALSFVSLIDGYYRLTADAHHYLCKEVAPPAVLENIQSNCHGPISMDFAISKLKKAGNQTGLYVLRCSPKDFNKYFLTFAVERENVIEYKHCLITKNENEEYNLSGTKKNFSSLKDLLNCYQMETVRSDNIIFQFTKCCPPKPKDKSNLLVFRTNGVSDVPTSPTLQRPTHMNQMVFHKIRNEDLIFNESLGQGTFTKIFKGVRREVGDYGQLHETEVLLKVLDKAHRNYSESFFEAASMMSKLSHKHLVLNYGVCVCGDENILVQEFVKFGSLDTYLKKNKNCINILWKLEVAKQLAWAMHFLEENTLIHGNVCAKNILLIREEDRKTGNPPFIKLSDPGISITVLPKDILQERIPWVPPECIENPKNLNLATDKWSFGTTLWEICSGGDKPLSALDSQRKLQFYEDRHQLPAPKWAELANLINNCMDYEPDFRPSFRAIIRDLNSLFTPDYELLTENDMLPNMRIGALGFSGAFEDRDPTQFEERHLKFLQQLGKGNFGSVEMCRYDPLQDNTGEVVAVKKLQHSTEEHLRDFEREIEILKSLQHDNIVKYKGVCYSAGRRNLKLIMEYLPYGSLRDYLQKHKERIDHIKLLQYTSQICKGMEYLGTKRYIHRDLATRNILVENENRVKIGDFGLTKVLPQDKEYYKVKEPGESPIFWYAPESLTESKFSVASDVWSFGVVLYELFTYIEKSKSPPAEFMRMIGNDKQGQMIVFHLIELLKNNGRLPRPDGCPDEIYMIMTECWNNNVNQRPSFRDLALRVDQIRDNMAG

[29] = Toxicity in human assessed as clinical abnormalities at 15 to 50 mg administered as multiple doses; details: in vivo; method in brief: as §2
[30] = Volume of distribution at steady state in dog at 1 mg/kg, iv or 5 mg/kg, po; type: ADME, organism-based, Canis lupus familiaris; details: in vivo, read-out: Vdss
[31] = Solubility of compound at pH 7.4; type: physicochemical; details: buffer
[32] = Toxicity in human assessed as adverse events at 2 to 50 mg administered as single dose; details: in vivo; method in brief: as §2
[33] = Half life in monkey at 1 mg/kg, iv or 5 mg/kg, po; type: ADME, organism-based, Macaca mulatta; details: rhesus monkey, in vivo
[34] = Volume of distribution at steady state in monkey at 1 mg/kg, iv or 5 mg/kg, po; type: ADME, organism-based, Macaca mulatta; details: rhesus monkey, in vivo, read-out: Vdss
[35] = AUC in human at 45 mg, po administered as single dose; type: ADME, organism-based; details: in vivo; method in brief: as §3
Hepatocyte [36] = test: Apparent clearance in monkey hepatocytes; type: ADME, cell-based, Macaca mulatta; details: rhesus monkey

Compound `Nc1cncc(-c2cn3ccnc3c(Nc3ccc(N4CCN(C5COC5)CC4)cc3)n2)n1` [LANRAPLENIB] has a fraction unbound [1] of 0.322, a half-life [2] of 21.3 to 24.6 h and a fraction unbound [3] of 0.204. For the same compound, the fraction unbound [4] was 0.118, the Activity (Mus musculus [5]) was “Active” and the logD [6] was 1.3. For the same compound, the AUC [7] was 10.2 µM·h, the half-life [8] was 3.7 h and the clearance [9] was 9.67 mL/min/kg. The bioavailability [10] was 60%, the Activity [11] was “Non-Toxic” and the clearance [12] was 29.5 mL/min/kg. For the same compound, the “CLH(app)” value [13] was 0.83 mL/min/kg, the “CLH(app)” value (Hepatocyte [14]) was 4.67 mL/min/kg and the fraction unbound [15] was 0.385. The “CLH(app)” value [16] was 23.3 mL/min/kg, the Activity (Mus musculus [17]) was “Active” and the AUC [18] was 8.8 µM·h. For the same compound, the Activity [19] was “Non-Toxic”, the half-life [20] was 5.3 h and the Vd [21] was 2.5 L/kg. The solubility [22] was greater than 100 µM, the clearance [23] was 5.5 mL/min/kg and the CLhep predicted [24] was less than 1.83 mL/min/kg. The bioavailability [25] was 100%, the bioavailability [26] was 100% and the AUC [27] was 6.46 µM·h. For the same compound, the IC50 [28] was 120 nM, the Activity [29] was “Non-Toxic” and the Vd [30] was 1.6 L/kg. The solubility [31] was 99 µM (≈ 43.9 µg/mL), the Activity [32] was “Non-Toxic” and the half-life [33] was 2.3 h. The Vd [34] was 1.3 L/kg, the AUC [35] was 6.19 µM·h and the “CLH(app)” value (Hepatocyte [36]) was 4.67 mL/min/kg.
